Data from ChEMBL document CHEMBL2407068, “Tropolones as lead-like natural products: the development of potent and selective histone deacetylase inhibitors” (ACS Med Chem Lett, 2013).

How the values were obtained:
Histone deacetylase 1 = Histone deacetylase 1 (Homo sapiens, UniProt Q13547); test: Inhibition of human recombinant HDAC1 by Michaelis-Menten equation analysis
Histone deacetylase 4 = Histone deacetylase 4 (Homo sapiens, UniProt P56524); test: Inhibition of human recombinant HDAC4 by Michaelis-Menten equation analysis
HuT78 = test: Cytotoxicity against human HUT78 cells after 72 hrs by MTS assay; format: functional; conditions: HuT78, 72 h
Histone deacetylase 5 = Histone deacetylase 5 (Homo sapiens, UniProt Q9UQL6); test: Inhibition of human recombinant HDAC5 by Michaelis-Menten equation analysis
HCT-116 = test: Cytotoxicity against human HCT116 cells after 72 hrs by MTS assay; format: functional; conditions: HCT-116, 72 h
[1] = Cytotoxicity against HDF after 72 hrs by MTS assay; conditions: human, HDF cells
Homo sapiens [2] = organism: Homo sapiens; test: Selectivity ratio of Ki for human recombinant HDAC5 to Ki for human recombinant HDAC2
Histone deacetylase 2 = Histone deacetylase 2 (Homo sapiens, UniProt Q92769); test: Inhibition of human recombinant HDAC2 by Michaelis-Menten equation analysis
Liver = test: Half life in mouse liver microsomes assessed as gluconoride formation at 0.4 ug/mL by HPLC-MS analysis in presence of UDPGA; format: ADME, Microsome
Outline: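 Mouse liver microsome incubation run for phase II conjugation, with UDPGA added. Half-life was determined, and the glucuronide conjugate was detected by mass spectrometry.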

Homo sapiens [3] = organism: Homo sapiens; test: Selectivity ratio of Ki for human recombinant HDAC6 to Ki for human recombinant HDAC2
BXPC-3 = test: Cytotoxicity against human BxPC3 cells after 72 hrs by MTS assay; format: functional; conditions: BXPC-3, 72 h
Homo sapiens [4] = organism: Homo sapiens; test: Selectivity ratio of Ki for human recombinant HDAC1 to Ki for human recombinant HDAC2
Histone deacetylase 8 [5] = target: T1, Histone deacetylase 8 (Homo sapiens, UniProt Q9BY41); test: Inhibition of human recombinant HDAC8 by Michaelis-Menten equation analysis
T1 sequence (Q9BY41 whole entry): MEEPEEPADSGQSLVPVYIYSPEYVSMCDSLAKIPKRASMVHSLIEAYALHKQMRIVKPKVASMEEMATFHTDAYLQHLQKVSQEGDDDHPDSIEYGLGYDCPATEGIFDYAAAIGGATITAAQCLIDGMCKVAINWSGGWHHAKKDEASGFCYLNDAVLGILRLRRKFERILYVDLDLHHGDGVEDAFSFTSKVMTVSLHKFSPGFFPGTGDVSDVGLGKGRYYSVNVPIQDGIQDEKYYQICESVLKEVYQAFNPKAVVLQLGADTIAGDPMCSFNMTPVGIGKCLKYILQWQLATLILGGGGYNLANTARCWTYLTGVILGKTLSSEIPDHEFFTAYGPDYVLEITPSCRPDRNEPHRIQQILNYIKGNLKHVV

[6] = target: T2, Protein deacetylase HDAC6 (Homo sapiens, UniProt Q9UBN7); test: Inhibition of human recombinant HDAC6 by Michaelis-Menten equation analysis
T2 sequence (Q9UBN7 whole entry): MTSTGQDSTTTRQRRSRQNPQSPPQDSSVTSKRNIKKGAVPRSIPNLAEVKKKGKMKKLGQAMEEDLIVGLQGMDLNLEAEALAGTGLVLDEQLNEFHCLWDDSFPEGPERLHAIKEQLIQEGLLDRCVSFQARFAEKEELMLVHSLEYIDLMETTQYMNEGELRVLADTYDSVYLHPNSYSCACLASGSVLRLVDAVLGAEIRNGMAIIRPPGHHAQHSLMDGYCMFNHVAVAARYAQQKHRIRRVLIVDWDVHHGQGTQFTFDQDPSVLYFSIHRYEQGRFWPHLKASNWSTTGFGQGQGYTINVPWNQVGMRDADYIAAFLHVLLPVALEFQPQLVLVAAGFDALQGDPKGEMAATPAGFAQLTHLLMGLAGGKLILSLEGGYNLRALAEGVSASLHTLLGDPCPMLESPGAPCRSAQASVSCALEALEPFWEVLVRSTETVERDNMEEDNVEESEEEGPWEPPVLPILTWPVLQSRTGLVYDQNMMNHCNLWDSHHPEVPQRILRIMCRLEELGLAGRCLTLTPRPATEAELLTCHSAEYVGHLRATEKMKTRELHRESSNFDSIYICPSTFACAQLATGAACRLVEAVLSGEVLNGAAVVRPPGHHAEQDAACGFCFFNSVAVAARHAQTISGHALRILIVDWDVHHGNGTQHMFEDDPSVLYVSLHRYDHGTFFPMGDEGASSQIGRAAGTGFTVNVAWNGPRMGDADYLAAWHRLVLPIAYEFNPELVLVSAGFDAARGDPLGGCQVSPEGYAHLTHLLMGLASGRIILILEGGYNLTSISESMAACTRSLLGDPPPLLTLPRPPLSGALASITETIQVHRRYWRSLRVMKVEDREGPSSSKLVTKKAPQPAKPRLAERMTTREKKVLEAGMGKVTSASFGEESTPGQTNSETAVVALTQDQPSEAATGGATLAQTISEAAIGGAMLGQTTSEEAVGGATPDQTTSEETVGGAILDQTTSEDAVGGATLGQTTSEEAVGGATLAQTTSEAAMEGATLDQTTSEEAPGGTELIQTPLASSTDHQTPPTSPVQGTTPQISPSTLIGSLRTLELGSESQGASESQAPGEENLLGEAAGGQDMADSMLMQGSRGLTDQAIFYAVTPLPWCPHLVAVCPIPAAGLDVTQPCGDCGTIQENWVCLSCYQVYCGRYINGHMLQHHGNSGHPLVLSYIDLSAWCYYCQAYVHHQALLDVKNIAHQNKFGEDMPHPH

Homo sapiens [7] = organism: Homo sapiens; test: Selectivity ratio of Ki for human recombinant HDAC4 to Ki for human recombinant HDAC2
Jurkat = test: Cytotoxicity against human Jurkat cells after 72 hrs by MTS assay; format: functional
Homo sapiens [8] = organism: Homo sapiens; test: Selectivity ratio of Ki for human recombinant HDAC8 to Ki for human recombinant HDAC2
[9] = Half life in mouse liver microsomes at 0.4 ug/mL by HPLC-MS analysis in presence of NADPH; format: ADME, Microsome
Histone deacetylase 8 [10] = target: T1, Histone deacetylase 8; test: Competitive inhibition of human recombinant HDAC8 by Michaelis-Menten equation analysis

Sequence of Histone deacetylase 1 (Q13547 whole entry): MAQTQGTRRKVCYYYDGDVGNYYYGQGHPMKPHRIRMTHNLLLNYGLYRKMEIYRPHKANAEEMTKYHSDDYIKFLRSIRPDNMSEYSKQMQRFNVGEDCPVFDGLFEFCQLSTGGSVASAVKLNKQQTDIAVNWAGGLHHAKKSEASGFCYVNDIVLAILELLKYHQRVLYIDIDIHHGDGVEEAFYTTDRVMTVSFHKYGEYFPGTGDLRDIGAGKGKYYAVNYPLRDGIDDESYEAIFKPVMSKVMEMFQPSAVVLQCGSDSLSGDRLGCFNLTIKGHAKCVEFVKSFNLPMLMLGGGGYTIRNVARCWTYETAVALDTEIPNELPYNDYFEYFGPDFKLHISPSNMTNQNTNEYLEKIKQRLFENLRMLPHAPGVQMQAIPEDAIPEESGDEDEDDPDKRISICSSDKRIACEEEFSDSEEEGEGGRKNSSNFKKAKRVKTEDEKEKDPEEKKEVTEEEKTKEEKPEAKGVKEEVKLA
Sequence of Histone deacetylase 5 (Q9UQL6 whole entry): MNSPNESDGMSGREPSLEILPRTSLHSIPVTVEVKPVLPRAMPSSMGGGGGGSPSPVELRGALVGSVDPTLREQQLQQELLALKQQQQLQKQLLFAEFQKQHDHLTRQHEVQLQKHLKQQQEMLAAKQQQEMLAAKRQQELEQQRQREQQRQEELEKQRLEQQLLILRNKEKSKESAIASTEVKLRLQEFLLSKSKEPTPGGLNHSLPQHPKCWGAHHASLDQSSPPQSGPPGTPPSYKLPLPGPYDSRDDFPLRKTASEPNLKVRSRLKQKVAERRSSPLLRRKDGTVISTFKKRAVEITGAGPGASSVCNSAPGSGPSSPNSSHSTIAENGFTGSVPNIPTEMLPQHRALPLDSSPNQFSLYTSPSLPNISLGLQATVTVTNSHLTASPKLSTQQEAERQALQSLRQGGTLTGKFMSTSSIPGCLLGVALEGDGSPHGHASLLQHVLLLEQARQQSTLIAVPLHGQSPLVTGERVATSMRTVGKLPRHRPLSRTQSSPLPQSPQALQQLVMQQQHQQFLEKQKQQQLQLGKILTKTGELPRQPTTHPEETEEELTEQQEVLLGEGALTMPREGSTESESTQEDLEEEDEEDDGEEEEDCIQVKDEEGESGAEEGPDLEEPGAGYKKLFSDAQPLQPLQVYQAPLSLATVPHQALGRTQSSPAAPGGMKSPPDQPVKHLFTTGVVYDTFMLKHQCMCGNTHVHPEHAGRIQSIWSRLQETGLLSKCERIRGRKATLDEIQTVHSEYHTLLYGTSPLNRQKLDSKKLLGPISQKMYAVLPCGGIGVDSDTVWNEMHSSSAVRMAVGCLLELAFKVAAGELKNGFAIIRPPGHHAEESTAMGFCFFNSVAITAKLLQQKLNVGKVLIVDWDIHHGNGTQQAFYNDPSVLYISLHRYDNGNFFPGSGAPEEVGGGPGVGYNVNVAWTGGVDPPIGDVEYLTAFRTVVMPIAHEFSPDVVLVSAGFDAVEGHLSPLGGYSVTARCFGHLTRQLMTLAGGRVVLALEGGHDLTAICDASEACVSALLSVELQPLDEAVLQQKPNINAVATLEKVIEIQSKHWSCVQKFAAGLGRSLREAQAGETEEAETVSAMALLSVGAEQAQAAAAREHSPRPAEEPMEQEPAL
Sequence of Histone deacetylase 2 (Q92769 whole entry): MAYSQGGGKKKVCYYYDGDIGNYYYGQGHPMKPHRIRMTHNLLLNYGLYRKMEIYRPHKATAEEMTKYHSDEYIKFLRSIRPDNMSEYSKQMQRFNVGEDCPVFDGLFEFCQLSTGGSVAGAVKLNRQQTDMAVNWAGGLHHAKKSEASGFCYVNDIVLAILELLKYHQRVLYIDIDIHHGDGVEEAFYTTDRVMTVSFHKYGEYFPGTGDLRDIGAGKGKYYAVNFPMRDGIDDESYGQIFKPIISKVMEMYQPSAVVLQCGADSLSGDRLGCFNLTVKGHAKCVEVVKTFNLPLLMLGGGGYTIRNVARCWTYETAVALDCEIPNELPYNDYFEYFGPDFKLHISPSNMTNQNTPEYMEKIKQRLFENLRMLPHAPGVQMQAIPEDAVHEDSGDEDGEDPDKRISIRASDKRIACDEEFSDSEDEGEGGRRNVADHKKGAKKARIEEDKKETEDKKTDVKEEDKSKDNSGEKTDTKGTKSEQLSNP
Sequence of Histone deacetylase 4 (P56524 whole entry): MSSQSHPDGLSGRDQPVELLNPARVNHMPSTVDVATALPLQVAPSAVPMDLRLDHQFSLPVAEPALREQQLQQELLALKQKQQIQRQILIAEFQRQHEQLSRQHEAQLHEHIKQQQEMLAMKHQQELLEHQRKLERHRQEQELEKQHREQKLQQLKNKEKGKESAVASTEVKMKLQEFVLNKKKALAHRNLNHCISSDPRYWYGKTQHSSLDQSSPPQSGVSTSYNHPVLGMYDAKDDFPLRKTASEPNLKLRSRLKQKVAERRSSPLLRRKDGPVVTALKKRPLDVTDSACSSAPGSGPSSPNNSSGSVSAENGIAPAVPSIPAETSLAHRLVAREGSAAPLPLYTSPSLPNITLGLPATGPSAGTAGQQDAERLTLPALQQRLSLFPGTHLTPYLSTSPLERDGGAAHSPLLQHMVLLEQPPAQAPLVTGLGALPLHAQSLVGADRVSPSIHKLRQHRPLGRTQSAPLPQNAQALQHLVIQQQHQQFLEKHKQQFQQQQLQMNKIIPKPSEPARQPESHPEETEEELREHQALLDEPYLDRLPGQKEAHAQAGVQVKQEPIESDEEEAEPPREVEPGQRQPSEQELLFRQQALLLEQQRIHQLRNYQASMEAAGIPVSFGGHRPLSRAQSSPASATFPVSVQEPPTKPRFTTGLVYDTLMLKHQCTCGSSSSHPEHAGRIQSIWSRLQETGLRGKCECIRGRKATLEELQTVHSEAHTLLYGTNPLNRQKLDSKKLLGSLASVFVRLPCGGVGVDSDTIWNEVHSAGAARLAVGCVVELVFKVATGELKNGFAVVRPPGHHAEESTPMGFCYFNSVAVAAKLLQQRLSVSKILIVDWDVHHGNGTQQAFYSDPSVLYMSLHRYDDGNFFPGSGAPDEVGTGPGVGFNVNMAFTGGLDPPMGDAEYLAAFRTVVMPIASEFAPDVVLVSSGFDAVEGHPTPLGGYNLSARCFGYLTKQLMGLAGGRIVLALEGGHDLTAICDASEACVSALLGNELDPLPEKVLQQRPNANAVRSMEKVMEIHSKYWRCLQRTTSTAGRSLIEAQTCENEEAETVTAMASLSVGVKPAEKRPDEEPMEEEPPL

SMILES | Ki (Histone deacetylase 1) [nM] | Ki (Histone deacetylase 4) [nM] | Ki (Histone deacetylase 5) [nM] | Ratio Ki (Homo sapiens [2]) | Ki (Histone deacetylase 2) [nM] | t1/2 (Liver) [h] | Ratio Ki (Homo sapiens [3]) | Ratio Ki (Homo sapiens [4]) | Ki (Histone deacetylase 8 [5]) [nM] | Ki [6] [nM] | Ratio Ki (Homo sapiens [7]) | Ratio Ki (Homo sapiens [8]) | half-life at 0.4 ug/mL [9] [h] | Ki (Histone deacetylase 8 [10]) [nM] | GI50 (HuT78) [nM] | GI50 (HCT-116) [nM] | GI50 at 72 h [1] [nM] | GI50 (BXPC-3) [nM] | GI50 (Jurkat) [nM]
COc1cccc(C(C)C)cc1=O | > 2500 | 11600 | > 2500 | – | > 2500 | > 1 | – | – | 7.87 | > 2500 | – | – | – | – | > 100000 | > 100000 | > 100000 | > 100000 | > 100000
O=C(CCCCCCC(=O)Nc1ccccc1)NO [VORINOSTAT] | – | – | – | – | – | – | – | – | – | – | – | – | 0.467 | – | 2100 | 2500 | 19000 | 5560 | 900
COc1ccc(-c2cccc(O)c(=O)c2)cc1 | > 2500 | 8360 | > 2500 | – | 0.12 | > 1 | – | – | 2.38 | > 2500 | – | – | – | – | 8950 | 43700 | > 100000 | 91600 | 4620
COc1ccc(-c2ccccc(O)c2=O)c(OC)c1OC | > 2500 | > 20000 | > 2500 | > 100 | 0.23 | > 1 | > 100 | > 100 | 124 | > 2500 | > 100 | > 100 | – | – | 4740 | 35000 | > 100000 | 21000 | 1860
CC(C)c1cccc(=O)c(O)c1 [HINOKITIOL] | > 2500 | > 20000 | > 2500 | – | 15.4 | > 1 | – | – | 178 | > 2500 | – | – | – | – | 4990 | 6920 | > 100000 | 19000 | 1100
O=c1cc(C2CCCC2)cccc1O | > 2500 | 990 | > 2500 | > 100 | 0.04 | > 1 | > 100 | > 100 | 123 | > 2500 | > 100 | > 100 | – | – | 11400 | > 100000 | > 100000 | 180000 | 6300
O=c1c(O)ccccc1-c1ccc2ccccc2c1 | > 2500 | > 20000 | > 2500 | > 100 | 0.25 | > 1 | > 100 | > 100 | 186 | > 2500 | > 100 | > 100 | – | – | 4110 | 32100 | 93100 | 17100 | 1150

More lines, main results first:

Ki (Histone deacetylase 1) [nM] | Ki (Histone deacetylase 4) [nM] | Ki (Histone deacetylase 5) [nM] | Ratio Ki (Homo sapiens [2]) | Ki (Histone deacetylase 2) [nM] | t1/2 (Liver) [h] | Ratio Ki (Homo sapiens [3]) | Ratio Ki (Homo sapiens [4]) | Ki (Histone deacetylase 8 [5]) [nM] | Ki [6] [nM] | Ratio Ki (Homo sapiens [7]) | Ratio Ki (Homo sapiens [8]) | half-life at 0.4 ug/mL [9] [h] | Ki (Histone deacetylase 8 [10]) [nM] | SMILES | GI50 (HuT78) [nM] | GI50 (HCT-116) [nM] | GI50 at 72 h [1] [nM] | GI50 (BXPC-3) [nM] | GI50 (Jurkat) [nM]
> 2500 | > 20000 | > 2500 | > 100 | 0.81 | > 1 | > 100 | > 100 | 83.8 | > 2500 | > 100 | > 100 | – | – | COc1ccc(-c2ccccc(O)c2=O)cc1 | 2870 | 57000 | > 100000 | 35900 | 620
> 2500 | 11200 | > 2500 | > 100 | 0.51 | > 1 | > 100 | > 100 | 266 | > 2500 | > 100 | > 100 | – | – | COc1ccc(OC)c(-c2cccc(O)c(=O)c2)c1 | 17100 | > 100000 | > 100000 | 34800 | 5890
> 2500 | 806 | > 2500 | > 100 | 0.13 | > 1 | > 100 | > 100 | 12.8 | > 2500 | > 100 | > 100 | – | – | CC(C)(C)c1cccc(O)c(=O)c1 | 13100 | 62600 | > 100000 | 43000 | 4450
> 2500 | 10900 | > 2500 | – | 0.06 | > 1 | – | – | 1.47 | > 2500 | – | – | – | – | O=c1cc(-c2ccccc2)cccc1O | 4140 | 53400 | > 100000 | 18500 | 670
> 2500 | > 20000 | > 2500 | – | 0.26 | > 1 | – | – | 1.09 | 527 | – | – | 1.55 | 0.53 | O=c1c(O)ccccc1-c1ccccc1 | 7830 | 15200 | 96500 | 29400 | 3330
> 2500 | 6110 | > 2500 | – | 0.22 | > 1 | – | – | 2.27 | > 2500 | – | – | – | – | CCC(C)c1cccc(O)c(=O)c1 (centres undefined) | 3250 | 26900 | > 100000 | 104000 | 590
> 2500 | > 20000 | > 2500 | > 100 | 0.42 | > 1 | > 100 | > 100 | 811 | > 2500 | > 100 | > 100 | – | – | COc1ccc(OC)c(-c2ccccc(O)c2=O)c1 | 3050 | 46600 | > 100000 | 14100 | 760
